Screening data deposited in PubChem BioAssay by several laboratories.
STAT3 activator – STAT3 signaling activation; AID 871; activation (% of control), % at 5.6 µM; U3A cells, IL-6 STAT3-luciferase reporter, luminescence; 100% = signal with IL-6 EC80 alone; 190,000 compounds, 0.91% hits;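 active = activation above the screen-wide mean of compound activation plus 3 SD, cut at about 130% in these data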
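Material: human U3A cells carrying STAT3-luciferase construct. Measured by: reporter luminescence signal. Timing: compound 1 h, then IL-6 6 h at 37 °C.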
STAT1 inh-1 – reduces IFN-gamma driven STAT1 reporter signal; NIH 3T3 STAT1-luciferase reporter, luminescence; AID 920; 200,000 compounds, 0.35% hits; inhibition, % at 5.5 µM;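 active = inhibition above a set limit, the mean inhibition across all tested compounds plus 3 SD, cut at about 34% in these data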
NF-kB expr up – raises NF-kB expression in human neuronal cells. NF-kB reporter expression; active compounds read high. fold change at 12.5 µM. 190,000 compounds, 1.6% hits. AID 1239; in the data active = fold change above about 3.3
STAT3 blocker – inhibitors of IL-6 induced STAT3 signaling | U3A cells, IL-6 STAT3-luciferase reporter, luminescence; host cell line lacks STAT1 | inhibition, % at 5.5 µM | 190,000 compounds, 0.89% hits | AID 862;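 active = inhibition above the mean inhibition across all screened compounds plus 3 SD, cut at about 44% in these data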
APP 5'UTR act – APP 5'UTR luciferase reporter activation; activation, % at 2 µM; 190,000 compounds, 1% hits; AID 1276; SH-SY5Y APP 5'UTR luciferase reporter, luminescence; zero percent = DMSO vehicle wells;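 active = activation above a set limit, based on mean plus 3 SD of controls, cut at about 140% in these data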
STAT1 activator – increases IFN-gamma driven STAT1 reporter signal; 200,000 compounds, 2.6% hits; activation (% of control), % at 5.5 µM; AID 932; NIH 3T3 STAT1-luciferase reporter, luminescence; 100% = IFN-gamma alone, no compound;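 active = activation above the screen-wide mean activation plus 3 SD, cut at about 130% in these data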
STAT1 inh-2 – STAT1 inhibition, confirmation assay. 200 compounds, 55% hits. NIH 3T3 STAT1-luciferase reporter, IFN-gamma, luminescence. shares compounds with STAT1 inh-1. inhibition, % at 5.5 µM;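 active = triplicate mean inhibition exceeding the hit cutoff computed for the primary STAT1 screen, cut at about 35% in these data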
NFkB inh STAT1ct – counter-screen for STAT1 inhibitors: NF-kappaB inhibition | shares compounds with STAT1 inh-1 | HEK293T NF-kB luciferase reporter, TNF-alpha induced, luminescence | inhibition, % at 5.7 µM | 200 compounds, 30% hits;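 active = inhibition above the mean of solvent-only control wells plus 3 SD of those wells, cut at about 15% in these data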
STAT3 inh 2 – STAT3 inhibition in STAT1 inhibitor counter-screen; 200 compounds, 20% hits; shares compounds with STAT1 inh-1; inhibition, % at 5.7 µM; U3A cells, IL-6 STAT3 luciferase reporter, luminescence; cells lacking STAT1;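 active = inhibition above the mean of solvent-only control wells plus 3 SD, set per campaign, cut at about 25% in these data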
A number is an active result. In the library only some 4.9% were active in any assay of this set; here they are far more common.

Results for Cc1ccccc1OCCN1C(=O)C(=O)c2cccc(C)c21 ?
STAT3 activator: inactive; STAT1 inh-1: inactive; NF-kB expr up: inactive; STAT3 blocker: inactive; STAT1 activator: inactive

What do the screens show for `O=C(c1cc2ccccc2oc1=O)N(Cc1ccco1)CC1CCCO1` (stereo not drawn)?
STAT3 activator: inactive; STAT1 inh-1: inactive; NF-kB expr up: inactive; STAT3 blocker: inactive; APP 5'UTR act: inactive; STAT1 activator: inactive

Results for CC(=O)c1cnc2c(-c3ccc(Cl)cc3)cnn2c1C ?
STAT3 activator: inactive; STAT1 inh-1: inactive; NF-kB expr up: inactive; STAT3 blocker: inactive; APP 5'UTR act: inactive; STAT1 activator: inactive

What do the screens show for `O=S(=O)(CC(CN1CCCCC1)N1CCCCC1)c1ccc2ccccc2c1` (stereo not drawn)?
STAT3 activator: inactive; STAT1 inh-1: 35.4; NF-kB expr up: inactive; STAT3 blocker: inactive; APP 5'UTR act: inactive; STAT1 activator: inactive; STAT1 inh-2: inactive; NFkB inh STAT1ct: inactive; STAT3 inh 2: inactive

Results for CCOC(=O)c1cc2c(=O)n3ccccc3nc2n(Cc2ccco2)c1=NC(=O)c1ccc(OC)cc1OC ?
STAT3 activator: inactive; STAT1 inh-1: 60.0; NF-kB expr up: inactive; STAT3 blocker: inactive; APP 5'UTR act: inactive; STAT1 activator: inactive; STAT1 inh-2: inactive; NFkB inh STAT1ct: inactive; STAT3 inh 2: 25.3

How did CCOc1ccc(-c2nc(CSCC(=O)NCc3ccco3)c(C)o2)cc1 do in these assays?
STAT3 activator: inactive; STAT1 inh-1: 89.6; NF-kB expr up: inactive; STAT3 blocker: inactive; APP 5'UTR act: inactive; STAT1 activator: inactive; STAT1 inh-2: 90.7; NFkB inh STAT1ct: 49.1; STAT3 inh 2: inactive

Results for CCN(CC)S(=O)(=O)c1ccc(N2CCOCC2)c(NC(=O)c2cc(-c3ccccn3)nc3ccccc23)c1 ?
STAT3 activator: inactive; STAT1 inh-1: 66; NF-kB expr up: inactive; STAT3 blocker: inactive; APP 5'UTR act: inactive; STAT1 activator: inactive; STAT1 inh-2: 46; NFkB inh STAT1ct: inactive; STAT3 inh 2: inactive

Results for CCCCN(CC)C(=O)CSc1nc2c(sc(=S)n2-c2ccc(OCC)cc2)c(=O)[nH]1 ?
STAT3 activator: inactive; STAT1 inh-1: inactive; NF-kB expr up: inactive; STAT3 blocker: inactive; APP 5'UTR act: inactive; STAT1 activator: inactive

How did O=C(O)c1cccc(N/N=C/c2cccs2)c1 do in these assays?
STAT3 activator: inactive; STAT1 inh-1: 60; NF-kB expr up: 15; STAT3 blocker: inactive; APP 5'UTR act: inactive; STAT1 activator: inactive; STAT1 inh-2: 43; NFkB inh STAT1ct: 79; STAT3 inh 2: inactive

What do the screens show for `N#CC(C#N)=Cc1cccn1-c1ccc(S(N)(=O)=O)cc1`?
STAT3 activator: inactive; STAT1 inh-1: inactive; NF-kB expr up: inactive; STAT3 blocker: inactive; APP 5'UTR act: inactive; STAT1 activator: inactive

Results for Cc1ccc(/C=C2\SC(=S)N(CCCC(=O)Nc3ccccn3)C2=O)cc1 ?
STAT3 activator: inactive; STAT1 inh-1: 38.4; NF-kB expr up: inactive; STAT3 blocker: inactive; APP 5'UTR act: inactive; STAT1 activator: inactive; STAT1 inh-2: 40.1; NFkB inh STAT1ct: 44.5; STAT3 inh 2: 46.0

What do the screens show for `Cc1noc(NS(=O)(=O)c2ccc(N/C=C\C(=O)c3cccs3)cc2)c1C`?
STAT3 activator: inactive; STAT1 inh-1: inactive; NF-kB expr up: inactive; STAT3 blocker: inactive; APP 5'UTR act: inactive; STAT1 activator: inactive

Results for O=C(c1ccco1)N1CCN(c2ncnc3c2[nH]c2ccccc23)CC1 ?
STAT3 activator: inactive; STAT1 inh-1: 44; NF-kB expr up: inactive; STAT3 blocker: inactive; APP 5'UTR act: inactive; STAT1 activator: inactive; STAT1 inh-2: 47; NFkB inh STAT1ct: inactive; STAT3 inh 2: inactive

Results for CCC(=O)Nc1ccc(-c2nc3ccccc3c(=O)o2)cc1 ?
STAT3 activator: inactive; STAT1 inh-1: 39.3; STAT3 blocker: inactive; APP 5'UTR act: inactive; STAT1 activator: inactive; STAT1 inh-2: inactive; NFkB inh STAT1ct: inactive; STAT3 inh 2: inactive

Results for CC(=O)N1N=C(c2ccc(C)cc2)OC1c1ccc(C)cc1 (stereo not drawn) ?
STAT3 activator: inactive; STAT1 inh-1: inactive; NF-kB expr up: inactive; STAT3 blocker: inactive; APP 5'UTR act: inactive; STAT1 activator: inactive

What do the screens show for `CC1=NC(=O)C(N=Nc2ccccc2C(=O)O)N1c1ccccc1` (stereo not drawn)?
STAT3 activator: inactive; STAT1 inh-1: 65; NF-kB expr up: inactive; STAT3 blocker: inactive; APP 5'UTR act: inactive; STAT1 activator: inactive; STAT1 inh-2: 50; NFkB inh STAT1ct: 16; STAT3 inh 2: inactive

Results for CC(=O)c1ccn(S(=O)(=O)c2ccccc2)c1 ?
STAT3 activator: inactive; STAT1 inh-1: inactive; NF-kB expr up: inactive; STAT3 blocker: inactive; APP 5'UTR act: inactive; STAT1 activator: inactive

Results for O=C(NC(=S)NC(c1ccccc1)c1ccncc1)c1ccccc1 (stereo not drawn) ?
STAT3 activator: inactive; STAT1 inh-1: 62.1; NF-kB expr up: inactive; STAT3 blocker: inactive; APP 5'UTR act: inactive; STAT1 activator: inactive; STAT1 inh-2: 56.7; NFkB inh STAT1ct: 20.1; STAT3 inh 2: inactive

Results for OCc1ccccc1OCCOc1ccc(Cl)c2cccnc12 ?
STAT3 activator: inactive; STAT1 inh-1: inactive; NF-kB expr up: inactive; STAT3 blocker: inactive; APP 5'UTR act: inactive; STAT1 activator: inactive

How did Cc1cc(NC(=O)c2ccc3c(c2)C(=O)N(C2CCCCC2)C3=O)no1 do in these assays?
STAT3 activator: inactive; STAT1 inh-1: inactive; NF-kB expr up: inactive; STAT3 blocker: inactive; APP 5'UTR act: inactive; STAT1 activator: inactive

Results for Clc1ccccc1N1CCN(c2ncnc3nc[nH]c23)CC1 ?
STAT3 activator: inactive; STAT1 inh-1: 37; NF-kB expr up: inactive; STAT3 blocker: inactive; APP 5'UTR act: inactive; STAT1 activator: inactive; STAT1 inh-2: inactive; NFkB inh STAT1ct: inactive; STAT3 inh 2: inactive

How did CCOc1ccccc1-c1nc(-c2ccncc2)no1 do in these assays?
STAT3 activator: inactive; STAT1 inh-1: inactive; NF-kB expr up: inactive; STAT3 blocker: inactive; APP 5'UTR act: inactive; STAT1 activator: inactive

How did COc1ccc(S(=O)(=O)NCC(=O)O)cc1C(=O)NC1CCCCC1 do in these assays?
STAT3 activator: inactive; STAT1 inh-1: inactive; NF-kB expr up: inactive; STAT3 blocker: inactive; APP 5'UTR act: inactive; STAT1 activator: inactive

How did O=C(O)CSc1nnc(NC(=O)c2ccc3c(c2)OCO3)s1 do in these assays?
STAT3 activator: inactive; STAT1 inh-1: 38; NF-kB expr up: inactive; STAT3 blocker: inactive; APP 5'UTR act: inactive; STAT1 activator: inactive; STAT1 inh-2: inactive; NFkB inh STAT1ct: 20; STAT3 inh 2: inactive
